Laboratory results reported in ChEMBL document CHEMBL1125438, “Synthesis and anti-HIV activity of 4'-azido- and 4'-methoxynucleosides” (J Med Chem, 1992).
Where “and” joins values, the source holds several entries; their conditions need not be identical. Equal entries are not always repeated.

Tests used:
[1] = Selectivity index is defined as CC25(A3.01 cells) / IC50(A3.01 cells); format: functional
Summary of the method: (§1)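 Selectivity index = CC25/IC50 within each line (A3.01, H9 or PBL). CC25 came from visual grading of mock-infected cells after 7 days. IC50 came from reverse transcriptase activity in infected-cell supernatants after 7 days, with medium and compound changed on day 4.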

[2] = In vitro Cytotoxic concentration in mock-infected A3.01 cells - 100% toxicity.; format: functional, Homo sapiens
Summary of the method: (§2)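 Toxicity was read on mock-infected A3.01, H9 or PBL cells handled alongside the infected ones (3 h mock infection, wash). Compounds were 3-fold serially diluted (AZT 5-fold). Incubation lasted 7 days, with medium and compound changed on day 4. Cytotoxicity was graded by eye from cell morphology and death. […] Single determination.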

[3] = In vitro Cytotoxic concentration in mock-infected A3.01 cells.; format: functional, Homo sapiens; summary of the method: as §2
MT2 [4] = assay: In vitro Cytotoxic concentration which reduced HIV-1 LAV infected MT-2 cells by 50 percent; format: functional, cell-based; settings: Homo sapiens
Summary of the method: (§3)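 MT-2 cells were infected for 3 h at 37 °C in 5% CO2 with HIV-1 LAV or with clinical isolates G762-3, H112-2 (pre-AZT) or G691-2, G910-6p2 (post-AZT), then washed. Serial compound dilutions (3-fold; AZT 5-fold) followed, with 4-day incubation. Virus was measured as p24 core antigen by kit. IC50 = 50% reduction versus control cultures. Single determination.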

[5] = In vitro Cytotoxic concentration which reduced HIV-1 LAV infected peripheral blood lymphocytes by 50 percent; format: functional
Summary of the method: (§4)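 Cells (A3.01, H9 or PBL) infected with HIV-1 LAV for 3 h at 37 °C in 5% CO2, then washed free of unadsorbed virus. Test compounds were serially diluted 3-fold and AZT 5-fold. Cultures ran 7 days, with medium and compound renewed on day 4. Reverse transcriptase activity in supernatants gave virus levels. IC50 = concentration cutting virus by 50% versus control cultures. Single determination.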

H9 [6] = assay: In vitro Cytotoxic concentration which reduced HIV-1 LAV infected H9 cells by 25 percent; format: functional, Homo sapiens; summary of the method: as §2
MT2 [7] = assay: In vitro Cytotoxic concentration which destroyed HIV-1 LAV infected MT-2 cells completely; format: functional, Homo sapiens
Summary of the method: (§5)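 MT-2 cells were mock-infected for 3 h at 37 °C in 5% CO2, then washed. Compound was added as serial dilutions (3-fold; AZT 5-fold) and incubated 4 days. Cytotoxicity was counted by trypan blue dye exclusion on a hemocytometer. […] Single determination.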

[8] = Selectivity index is defined as CC25(MT2 cells) / […]; format: functional
Summary of the method: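 Selectivity index = CC25/IC50 in MT-2 cells. CC25 came from trypan blue exclusion on mock-infected cells after 4 days. IC50 came from the 50% reduction in p24 antigen in HIV-1 LAV-infected cultures after 4 days.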

MT2 [9] = assay: (§6) In vitro Cytotoxic concentration which destroyed HIV-1 LAV infected peripheral blood lymphocytes (PBL) completely; format: functional, Homo sapiens; summary of the method: as §2
MT2 [10] = assay: In vitro Cytotoxic concentration which reduced G 762-3(pre-AZT) infected MT-2 cells by 50 percent; format: functional, cell-based; settings: Homo sapiens; summary of the method: as §3
[11] = Selectivity index is defined as CC25(PBLcells) / […]; format: functional; summary of the method: as §1
MT2 [12] = assay: In vitro Cytotoxic concentration which reduced G 910-6p2 (post-AZT) infected MT-2 cells by 50 percent; format: functional, cell-based; settings: Homo sapiens; summary of the method: as §3
MT2 [13] = assay: In vitro Cytotoxic concentration which reduced HIV-1 LAV infected MT-2 cells by 25 percent; format: functional, Homo sapiens; summary of the method: as §5
[14] = Selectivity index is defined as CC25(H9 cells) / […]; format: functional; summary of the method: as §1
MT2 [15] = assay: In vitro Cytotoxic concentration which reduced H 112-2(pre-AZT) infected MT-2 cells by 50 percent; format: functional, cell-based; settings: Homo sapiens; summary of the method: as §3
H9 [16] = assay: In vitro Cytotoxic concentration which reduced HIV-1 LAV infected H9 cells by 50 percent; format: functional, cell-based; settings: Homo sapiens; summary of the method: as §4
MT2 [17] = assay: In vitro Cytotoxic concentration which reduced G 691-2(post-AZT) infected MT-2 cells by 50 percent; format: functional, cell-based; settings: Homo sapiens; summary of the method: as §3
[18] = In vitro Cytotoxic concentration which reduced HIV-1 LAV infected peripheral blood lymphocytes (PBL) by 25 percent; format: functional; summary of the method: as §2
H9 [19] = assay: In vitro Cytotoxic concentration which destroyed HIV-1 LAV infected H9 cells completely; format: functional, Homo sapiens; summary of the method: as §2
[20] = In vitro cytotoxic concentration for mock-infected cells at which complete destruction of cells was observed; format: functional; summary of the method: as §2
[21] = Selectivity index is defined as CC25(A3.01 cells) / IC50(A3.01 cells); selectivity Index = CC25/IC50; format: functional; summary of the method: as §1
[22] = In vitro cytotoxic concentration for mock-infected CD4+ T cells at which 25% cells were destroyed; format: functional, T-cell; summary of the method: as §2
[23] = as §6; format: functional; summary of the method: as §2

Molecule `[N-]=[N+]=N[C@]1(CO)O[C@@H](n2ccc(N)nc2=O)C[C@@H]1O` has a Selectivity index [1] of 53, a CC100 [2] of 1.9 µM and a CC25 [3] of 0.21 µM.

Work on `Cc1cn([C@H]2CC[C@@](CO)(N=[N+]=[N-])O2)c(=O)[nH]c1=O` yielded a CC100 [2] of 33.3 µM and a CC25 [3] of 11.1 µM.

`Cc1cn([C@H]2CC[C@](CO)(N=[N+]=[N-])O2)c(=O)[nH]c1=O` gave a CC100 [2] of 200 µM and a CC25 [3] of 22 µM.

For `[N-]=[N+]=N[C@]1(CO)O[C@@H](n2ccc(=O)[nH]c2=O)[C@H](O)[C@@H]1O`, the Selectivity index [1] was over 2.74, the CC100 [2] was over 200 µM and the CC25 [3] was over 200 µM.

Work on `Cc1cn([C@H]2C[C@H](O)[C@](CO)(N=[N+]=[N-])O2)c(=O)[nH]c1=O` yielded an IC50 (MT2 [4]) of 0.4 µM, an IC50 [5] of 0.02 µM and a CC25 (H9 [6]) of 25 µM. For the same molecule, the CC100 (MT2 [7]) was over 500 µM, the Selectivity index [8] was 140 and the Selectivity index [1] was 800. The CC100 (MT2 [9]) was over 200 µM, the IC50 (MT2 [10]) was 0.43 µM and the CC100 [2] was 200 µM and >200 µM. It also gave a Selectivity index [11] of 125, an IC50 (MT2 [12]) of 0.52 µM and a CC25 (MT2 [13]) of 56 µM. For the same molecule, the Selectivity index [14] was 625, the IC50 (MT2 [15]) was 0.4 µM and the IC50 (H9 [16]) was 0.4 µM. It also gave an IC50 (MT2 [17]) of 0.34 µM, a CC25 [18] of 2.5 µM and a CC100 (H9 [19]) of 667 µM.

In the case of `Cc1cn(C2C=CC(CO)(N=[N+]=[N-])O2)c(=O)[nH]c1=O` (configuration not stated), the CC100 [2] is reported as 7.4 µM and the CC25 [3] is reported as 2.5 µM.

With `[N-]=[N+]=N[C@]1(CO)O[C@@H](N2C=NC3C(=O)N=C(N)N=C32)C[C@@H]1O` (some centres not stated) the Selectivity index [1] was 70, the CC100 [2] was 1.9 µM and the CC25 [3] was 0.21 µM.

Molecule `[N-]=[N+]=N[C@]1(CO)O[C@@H](N2C=NC3C(=O)N=CN=C32)C[C@@H]1O` (some centres not stated) has a Selectivity index [1] of under 34, a CC100 [2] of 200 µM and a CC25 [3] of under 22 µM.

`CO[C@H]1C[C@H](n2cc(C)c(=O)[nH]c2=O)O[C@@]1(CO)N=[N+]=[N-]` showed a Selectivity index [1] of over 9.8, a CC100 [2] of over 200 µM and a CC25 [3] of over 200 µM.

`CO[C@]1(CO)O[C@@H](n2cc(C)c(=O)[nH]c2=O)C[C@@H]1O` showed a Selectivity index [1] of over 23.6, a CC100 [2] of over 200 µM and a CC25 [3] of over 200 µM.

`CO[C@]1(CO)O[C@@H](n2cnc3c(O)nc(N)nc32)C[C@@H]1O` gave a CC100 [20] of 67 µM, a Selectivity index [21] of 220 and a CC25 [22] of 22 µM.

In the case of `CO[C@]1(CO)O[C@@H](n2cnc3c(N)ncnc32)C[C@@H]1O`, the Selectivity index [1] is reported as 64.5, the CC100 [2] is reported as over 1000 µM and the CC25 [3] is reported as 1000 µM.

With `[N-]=[N+]=N[C@]1(CO)O[C@@H](n2cc(Cl)c(=O)[nH]c2=O)C[C@@H]1O` the Selectivity index [1] was 17900, the CC100 [2] was over 1000 µM and the CC25 [3] was 1000 µM.

Molecule `[N-]=[N+]=N[C@]1(CO)O[C@@H](n2cnc3c(N)ncnc32)C[C@@H]1O` has a Selectivity index [1] of 385, a CC100 [2] of over 50 µM and a CC25 [3] of 50 µM.

With `[N-]=[N+]=N[C@]1(CO)O[C@@H](n2ccc(=O)[nH]c2=O)C[C@@H]1O` the Selectivity index [1] was 250, the CC100 [2] was over 200 µM and the CC25 [3] was 200 µM.

In the case of `COC1(CO)OC(n2cc(C)c(=O)[nH]c2=O)CC1F` (configuration not stated), the Selectivity index [1] is reported as 125, the CC100 [2] is reported as over 400 µM and the CC25 [3] is reported as 400 µM.

Molecule `[N-]=[N+]=N[C@]1(CO)O[C@@H](n2ccc(N)nc2=O)[C@H](O)[C@@H]1O` [4'-AZIDOCYTIDINE] has a CC100 [2] of 74.1 µM and a CC25 [3] of 8.2 µM.

With `Cc1cn([C@H]2C[C@H](N=[N+]=[N-])[C@@H](CO)O2)c(=O)[nH]c1=O` [ZIDOVUDINE] the IC50 (MT2 [4]) was 0.16 µM, the IC50 [5] was 0.08 µM and the CC25 (H9 [6]) was 44 µM. It also gave a CC100 (MT2 [7]) of over 500 µM, an IC50 (MT2 [10]) of 0.22 µM and a CC100 [2] of 3300 µM. It also gave an IC50 (MT2 [12]) of 31 µM, a CC100 [23] of over 500 µM and a CC25 (MT2 [13]) of 56 µM. For the same molecule, the IC50 (MT2 [15]) was 0.2 µM, the IC50 (H9 [16]) was 0.03 µM and the IC50 (MT2 [17]) was 10 µM. It also gave a CC25 [18] of 4 µM, a CC100 (H9 [19]) of 1200 µM and a CC25 [3] of 825 µM.
